The target in data set [1] is T1, Butyrophilin subfamily 3 member A1 (Homo sapiens, UniProt O00481). Put plainly: Displacement of GDP-BODIPY from C-terminal 6His-tagged BTN3A1 B30.2 domain (unknown origin) expressed in Escherichia coli BL21 (DE) measured after 60 mins by fluorescence polarization assay. (Fluorescence polarisation rises when a labelled molecule tumbles more slowly, as on binding a larger partner.)
Target sequence in this assay (O00481 whole entry): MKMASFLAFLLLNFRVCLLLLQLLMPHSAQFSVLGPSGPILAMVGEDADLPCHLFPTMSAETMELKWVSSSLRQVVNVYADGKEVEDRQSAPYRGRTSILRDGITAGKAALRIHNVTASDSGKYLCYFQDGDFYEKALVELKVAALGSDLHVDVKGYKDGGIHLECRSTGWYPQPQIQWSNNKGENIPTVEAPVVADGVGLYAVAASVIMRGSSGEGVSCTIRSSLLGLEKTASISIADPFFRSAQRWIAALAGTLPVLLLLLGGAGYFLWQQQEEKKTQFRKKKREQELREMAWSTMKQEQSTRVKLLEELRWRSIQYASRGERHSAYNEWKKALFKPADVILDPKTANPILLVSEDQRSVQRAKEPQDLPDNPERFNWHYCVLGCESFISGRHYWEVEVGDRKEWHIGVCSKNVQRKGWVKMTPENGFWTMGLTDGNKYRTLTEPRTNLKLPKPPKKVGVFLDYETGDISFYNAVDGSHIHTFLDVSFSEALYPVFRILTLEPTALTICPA

The target in data set [2] is T1, Butyrophilin subfamily 3 member A1. In words: Displacement of GDP-BODIPY from C-terminal 6His-tagged BTN3A1 full […] domain (unknown origin) expressed in Escherichia coli BL21 (DE) measured after 60 mins by fluorescence polarization assay.
Target sequence in this assay (O00481 whole entry): as above
For data set [3] the target is unchanged. In words: Activation of BTN3A1 in human PBMC-derived Vgamma9/Vdelta2 T cells assessed as induction of IL2-stimulated IFNgamma production measured after 48 hrs by ELISA. As to conditions: for pEC50: read-out: EC50.
Target sequence in this assay (O00481 whole entry): as above
For data set [4] the target is unchanged. Put plainly: Activation of BTN3A1 in human PBMC-derived Vgamma9/Vdelta2 T cells assessed as induction of IL2-stimulated cell proliferation by measuring increase in CD3+ cells up to 100 uM preincubated for 3 days followed by 11 days incubation post compound washout and subsequent IL2 stimulation for every 3 days measured after 14 days by flow cytometry. Format: cell-based.
Target sequence in this assay (O00481 30-513 limits assumed): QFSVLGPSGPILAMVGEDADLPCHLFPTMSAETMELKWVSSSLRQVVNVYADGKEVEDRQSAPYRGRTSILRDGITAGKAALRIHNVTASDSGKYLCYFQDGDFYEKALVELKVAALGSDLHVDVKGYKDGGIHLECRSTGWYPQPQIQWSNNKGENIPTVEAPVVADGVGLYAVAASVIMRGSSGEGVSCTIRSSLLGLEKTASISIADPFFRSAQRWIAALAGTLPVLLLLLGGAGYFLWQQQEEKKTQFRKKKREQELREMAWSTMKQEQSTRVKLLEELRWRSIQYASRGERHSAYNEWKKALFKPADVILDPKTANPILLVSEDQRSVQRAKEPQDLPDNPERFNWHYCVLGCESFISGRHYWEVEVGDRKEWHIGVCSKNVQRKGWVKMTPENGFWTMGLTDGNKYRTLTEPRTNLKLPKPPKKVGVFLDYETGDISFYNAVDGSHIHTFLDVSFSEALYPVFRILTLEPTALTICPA

Data set [5] in a line: Drug uptake in human PBMC assessed as parent compound remaining at 10 uM measured after 6 hrs by UPLC-MS analysis. Type of data set: ADME, cell-based. As to conditions: PBMC (peripheral blood mononuclear cells), read-out: Drug uptake. The procedure, abridged: (§1)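 Compound at 10 μM final was added to human PBMCs (1,000,000 cells/mL) suspended in T cell media and incubated. The supernatant was collected and stored at –20 °C, then analysed by UPLC-MS on a C18 column (25% to 80% acetonitrile over 8 min). The integrated molecular-ion signal is reported relative to t = 0.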

The nature of data set [6]: Drug uptake in human PBMC assessed as parent compound remaining at 10 uM measured after 24 hrs by UPLC-MS analysis. Format: ADME, cell-based. As to conditions: PBMC (peripheral blood mononuclear cells), read-out: Drug uptake. The essentials:
as §1

In data set [7] the target is T1, Butyrophilin subfamily 3 member A1. In words: Activation of BTN3A1 in human PBMC-derived Vgamma9/Vdelta2 T cells assessed as induction of IL2-stimulated cell proliferation by measuring increase in CD3+ cells at 0.1 uM preincubated for 3 days followed by 11 days incubation post compound washout and subsequent IL2 stimulation for every 3 days measured after 14 days by flow cytometry relative to control. Type of data set: cell-based. (A flow cytometer gives signals particle by particle.)
Target sequence in this assay (O00481 30-513 limits assumed): as above

Data set [8] in a line: Drug uptake in T cell media assessed as parent compound remaining at 10 uM measured after 48 hrs by UPLC-MS analysis. The procedure, abridged:
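This was the cell-free control. Compound at 10 μM final was held in T cell media without PBMCs, and loss of the parent compound was followed over time. Supernatant was analysed by UPLC-MS on a C18 column (25% to 80% acetonitrile gradient over 8 min). The molecular-ion integral is expressed relative to t = 0.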

Data set [9] concerns the target Butyrophilin subfamily 3 member A1 (Homo sapiens, UniProt O00481, R448A). Put plainly: Displacement of GDP-BODIPY from C-terminal 6His-tagged BTN3A1 R448A mutant (unknown origin) expressed in Escherichia coli BL21 (DE) measured after 60 mins by fluorescence polarization assay.
In data set [10] the target is Butyrophilin subfamily 3 member A1 (Homo sapiens, UniProt O00481, R442A). Put plainly: Displacement of GDP-BODIPY from C-terminal 6His-tagged BTN3A1 R442A mutant (unknown origin) expressed in Escherichia coli BL21 (DE) measured after 60 mins by fluorescence polarization assay.
Sequence of Butyrophilin subfamily 3 member A1 (Homo sapiens, UniProt O00481, R442A) (O00481 30-513 R442A limits assumed): as the sequence (O00481 30-513 limits assumed) above, with R413A counted along it
For data set [11], the target named is Butyrophilin subfamily 3 member A1 (Homo sapiens, UniProt O00481, M424A). Put plainly: Displacement of GDP-BODIPY from C-terminal 6His-tagged BTN3A1 M424A mutant (unknown origin) expressed in Escherichia coli BL21 (DE) measured after 60 mins by fluorescence polarization assay. The procedure, abridged:
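GDP-BODIPY probe (750 nM final) was incubated with 10 μM mutant BTN3A1 full intracellular domain in 100 mM NaCl, 50 mM Tris, 5 mM β-mercaptoethanol, pH 7.5. Test ligand was added at varying concentrations, and plates were kept 60 min in the dark. FP was read at 485/535 nm in triplicate, with at least 3 independent experiments. Probe in buffer served as the negative control and probe with protein as the positive control. IC50 was obtained by 4-parameter nonlinear regression.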

The target of data set [12] is Butyrophilin subfamily 3 member A1 (Homo sapiens, UniProt O00481, W421A). Put plainly: Displacement of GDP-BODIPY from C-terminal 6His-tagged BTN3A1 W421A mutant (unknown origin) expressed in Escherichia coli BL21 (DE) measured after 60 mins by fluorescence polarization assay.
Sequence of Butyrophilin subfamily 3 member A1 (Homo sapiens, UniProt O00481, W421A) (O00481 30-513 W421A limits assumed): as the sequence (O00481 30-513 limits assumed) above, with W392A counted along it
In data set [13] the target is Butyrophilin subfamily 3 member A1 (Homo sapiens, UniProt O00481, R499A). Put plainly: Displacement of GDP-BODIPY from C-terminal 6His-tagged BTN3A1 R499A mutant (unknown origin) expressed in Escherichia coli BL21 (DE) measured after 60 mins by fluorescence polarization assay.
Sequence of Butyrophilin subfamily 3 member A1 (Homo sapiens, UniProt O00481, R499A) (O00481 30-513 R499A limits assumed): as the sequence (O00481 30-513 limits assumed) above, with R470A counted along it
Data set [14] concerns the target T1, Butyrophilin subfamily 3 member A1. In words: Activation of BTN3A1 in human PBMC-derived Vgamma9/Vdelta2 T cells assessed as induction of IL2-stimulated cell proliferation by measuring increase in CD3+ cells preincubated for 3 days followed by 11 days incubation post compound washout and subsequent IL2 stimulation for every 3 days measured after 14 days by flow cytometry. Format: cell-based.
Target sequence in this assay (O00481 whole entry): as the sequence (O00481 whole entry) above

Data set [15] shares this target. Put plainly: Activation of BTN3A1 in human PBMC-derived Vgamma9/Vdelta2 T cells assessed as induction of IL2-stimulated cell proliferation by measuring increase in CD3+ cells at 10 uM preincubated for 3 days followed by 11 days incubation post compound washout and subsequent IL2 stimulation for every 3 days measured after 14 days by flow cytometry relative to control. Format: cell-based.
Target sequence in this assay (O00481 30-513 limits assumed): as the sequence (O00481 30-513 limits assumed) above

pEC50, pIC50: −log10 of the molar value. Active and inactive are the calls of the source. The rule behind the calls is not given here.

Usually pIC50 stands for the negative decadic logarithm of the IC50, by convention in mol/L. Lower therefore signals a large IC50. As usually defined, the pEC50 is the negative decadic logarithm of the EC50, by convention in mol/L.

Sequence of Butyrophilin subfamily 3 member A1 (Homo sapiens, UniProt O00481, R448A) (O00481 30-513 R448A limits assumed): as the sequence (O00481 30-513 limits assumed) above, with R419A counted along it
Sequence of Butyrophilin subfamily 3 member A1 (Homo sapiens, UniProt O00481, M424A) (O00481 30-513 M424A limits assumed): as the sequence (O00481 30-513 limits assumed) above, with M395A counted along it

For the compound `C/C(=C\CCP(=O)(O)OP(=O)(O)O)CO`, the negative-log IC50 (pIC50) in data set [1] and in data set [2] was 5.10 each time. In addition, the pEC50 in [3] is 8.70.
Take `CC(C)=CCCCCP(=O)(OCOC(=O)C(C)(C)C)OCOC(=O)C(C)(C)C`: the result in data set [4] was inactive.
For the compound `C/C(=C\CCP(=O)(OCOC(=O)C(C)(C)C)OCOC(=O)C(C)(C)C)CO`, the remaining at 6 h, 10 µM in data set [5] was 58%. In addition, the remaining at 24 h, 10 µM in data set [6] was < 1%. In addition, the result in data set [7] was Active. The negative-log EC50 (pEC50) in data set [3] was 7.82. Moreover, in data set [8], the Drug uptake came out at 63%.
Regarding `C/C(=C\COP(=O)(O)OP(=O)(O)O)CO`, in data set [7], the Activity was found to be 64%.
Take `COP(=O)(CCCC/C=C(\C)CO)OC`: the result in [4] was inactive.
As for `C/C(=C\CCP(=O)(CP(=O)(OCOC(=O)C(C)(C)C)OCOC(=O)C(C)(C)C)OCOC(=O)C(C)(C)C)CO` (centres undefined), in [3], the negative logarithm of the EC50 (pEC50) was < 6.00.
For the compound `O=P([O-])([O-])OP(=O)([O-])[O-].[Na+].[Na+].[Na+].[Na+]` [SODIUM PYROPHOSPHATE], the EC50 result in data set [3] is “Not Active”.
As to `C/C(=C\CCP(=O)(O)O)CO`, the pIC50 in data set [9] was 2.41; in [10] it was 2.49; in data set [1], 2.59; in data set [11], 2.47; in data set [2], 2.41; in data set [12], 2.50. Further, in data set [13], the pIC50 is 2.42. The pEC50 in [3] was 5.47.
For `C/C(=C\CCCCP(=O)(OCOC(=O)C(C)(C)C)OCOC(=O)C(C)(C)C)CO`, in data set [5], the remaining at 6 h, 10 µM amounted to 44%. In data set [6], the remaining at 24 h, 10 µM is < 1%. The EC50 entry in data set [14] and in [3] was “Not Active” throughout. Also, the result in [4] was inactive. For the same compound, the Activity in [15] came out at 28.1%. Also, the Drug uptake in data set [8] was 44%.
For `C/C(=C\CCP(=O)(O)CP(=O)(O)O)CO`, the pIC50 in data set [1] was 3.99. Also, in data set [3], the pEC50 is < 4.00.
`C/C(=C\CCCCP(=O)([O-])[O-])CO.[Na+].[Na+]`: the pIC50 in data set [9] was 2.34; in [10] it was 2.46; in [11] it was 2.27; in data set [2] it was 2.97; in [12] it was 2.49; in data set [13], 2.43. Further, the EC50 result in data set [14] and in data set [3] was “Not Active” each time. Further, in data set [4], the outcome was inactive.

The values above are taken from ChEMBL document CHEMBL4364297, “Probing the Ligand-Binding Pocket of BTN3A1” (J Med Chem, 2019).
